TAAR1 ag: human TAAR1 agonists, primary screen, Fluo-8 calcium fluorescence, CHO RD-HGA16 cells. AID 624467, 2012. vehicle wells 0%, saturating PEA agonist 100%. 360,000 compounds, 0.99% hits. activation, % at 3 µM;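 active means activation above the mean activation of all test compounds in the run plus 3 SD, cut at about 38% in these data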
Target sequence (Q96RJ0 whole entry, looked up): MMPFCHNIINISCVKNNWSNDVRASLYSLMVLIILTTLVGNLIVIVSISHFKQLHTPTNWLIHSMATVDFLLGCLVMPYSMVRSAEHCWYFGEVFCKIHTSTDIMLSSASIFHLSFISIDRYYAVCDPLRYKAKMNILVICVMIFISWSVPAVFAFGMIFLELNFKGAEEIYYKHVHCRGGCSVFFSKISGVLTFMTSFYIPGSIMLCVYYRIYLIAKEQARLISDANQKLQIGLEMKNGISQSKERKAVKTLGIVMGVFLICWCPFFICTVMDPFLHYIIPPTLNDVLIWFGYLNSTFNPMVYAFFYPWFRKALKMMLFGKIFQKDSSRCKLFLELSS
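System: CHO RD-HGA16 cells carrying human TAAR1 plus Gα16; Incubation: 17-24 h seeding, 75 min 37 °C dye, 30 min RT; Measured by: Fluo-8 fluorescence, 5 s baseline then 140 s kinetic read; Control set: DMSO and PEA EC100; Replication: single well for each compound.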
TAAR1 antag: human TAAR1 antagonists, primary screen, Fluo-8 calcium fluorescence, CHO RD-HGA16 cells; antagonist; 360,000 compounds, 1.5% hits; inhibition, % at 3 µM; Trace amine-associated receptor 1 (Homo sapiens), Q96RJ0;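 active means inhibition above a per-plate cutoff, the mean inhibition of test compounds on that plate plus 3 SD, cut at about 49% in these data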;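 further: 0% = DMSO plus EC80 beta-PEA response and 100% = DMSO alone without agonist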
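System: CHO RD-HGA16 cells bearing hTAAR1. Reagent: EC80 β-phenethylamine stimulus. Schedule: seeding 17-24 h prior, 75-min 37 °C, 30-min RT dye loading. Signal: Fluo-8 intracellular calcium dye fluorescence, real-time kinetic reads. Read-out: % inhibition from peak post-agonist over basal fluorescence ratio. Benchmarks: vehicle wells and EC80 agonist wells. Replicates: n of 1.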
OXTR potentiator: human OXTR potentiators, primary screen, fluorescence, CHO-OTR cells, Fluo-8 calcium; AID 2445, 2010; Fluo-8 calcium fluorescence, potentiator mode; 0% = oxytocin EC15, 100% = EC100; activation, % at 3 µM; 320,000 compounds, 0.061% hits;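 active means activation above that plate's cutoff, the mean activation of tested compounds plus 3 SD, cut at about 6.6% in these data, passing the limit was not always enough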;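 further: 100% uses oxytocin at 75 nM as the full agonist control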
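Measured by – Fluo-8 calcium dye fluorescence · Test system – human OTR in CHO cells · Dosing – one concentration, 3.0 µM compound · Controls – EC15 oxytocin alone as 0%, 75 nM oxytocin as 100% · Evaluation – normalized max/min fluorescence ratio, % activation · Timing – 6 min pre-incubation, 100 s read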
OXTR ag: human OXTR agonists, primary screen, fluorescence, CHO-OTR cells, Fluo-8 calcium | activation, % at 3 µM | 320,000 compounds, 0.32% hits | AID 2435, 2010 | Fluo-8 calcium fluorescence; normalized: DMSO 0%, oxytocin 100% | Oxytocin receptor (Homo sapiens), P30559;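 active means activation above the mean of all tested compounds plus 3 SD, cutoff set per screening run, cut at about 20% in these data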;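 further: peak over basal fluorescence ratio from a 100 s FLIPR kinetic read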
V1aR counter: agonists of human V1a receptor, primary screen, counter-screen for OXTR agonist project, fluorescence, CHO-V1R cells. Vasopressin V1a receptor (Homo sapiens), P37288. Fluo-8 calcium fluorescence, agonist mode; 0% DMSO, 100% 3 nM vasopressin. activation, % at 3 µM. 320,000 compounds, 0.25% hits;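 active means activation above the mean activation of all tested compounds plus 3 SD, per screening run, cut at about 20% in these data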;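 further: signal is peak over basal fluorescence ratio across a 100 second FLIPR read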
Target sequence (P37288 whole entry, looked up): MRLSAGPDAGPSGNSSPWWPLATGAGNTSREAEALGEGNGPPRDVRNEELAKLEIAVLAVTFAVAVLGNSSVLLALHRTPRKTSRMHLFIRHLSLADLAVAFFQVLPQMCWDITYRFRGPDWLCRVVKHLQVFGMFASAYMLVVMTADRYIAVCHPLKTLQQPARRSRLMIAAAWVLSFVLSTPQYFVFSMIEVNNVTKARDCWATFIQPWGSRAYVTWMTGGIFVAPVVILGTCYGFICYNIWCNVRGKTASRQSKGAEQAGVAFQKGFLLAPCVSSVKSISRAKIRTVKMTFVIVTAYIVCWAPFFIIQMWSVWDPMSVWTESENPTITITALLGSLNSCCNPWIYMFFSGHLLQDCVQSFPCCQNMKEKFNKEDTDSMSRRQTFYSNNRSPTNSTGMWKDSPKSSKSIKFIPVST
nonsel antag count: nonselective antagonists in TAAR1 counter-screen cells, counter-screen for hTAAR1 antagonist project, cell-based, fluorescence, calcium. shares compounds with TAAR1 antag. counterscreen cell line, antagonist mode. inhibition, % at 3 µM. 2,400 compounds, 77% hits. AID 651780, 2012; in the data active means inhibition above about 22%;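 further: CHO-Ga16 host cells stimulated with ATP at an EC80 level; 0% = agonist EC80 plus vehicle and 100% = vehicle without agonist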
TAAR1 ant conf: human TAAR1 antagonists, retest of hits, confirmation, cell-based, fluorescence | shares compounds with TAAR1 antag | 2,400 compounds, 40% hits | TAAR1-expressing cells, fluorescence antagonist read-out | inhibition, % at 3 µM; in the data active means inhibition above about 49%;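 further: CHO-Ga16 host cells challenged with agonist PEA near its EC80; 0% = agonist at EC80 plus vehicle and 100% = vehicle with no agonist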
Ga16 ag counter-1: calcium activation in Ga16-expressing cells, counter-screen for TAAR1 antagonist project, cell-based, fluorescence. shares compounds with TAAR1 antag. agonist counterscreen. activation, % at 3 µM. 2,400 compounds, 18% hits. AID 651953, 2012; in the data active means activation above about 12%;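 further: 0% = vehicle wells and 100% = saturating stimulus response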
TAAR1 ag counter: TAAR1 activation by candidate antagonists – cell-based, fluorescence, counter-screen for TAAR1 antagonist project; shares compounds with TAAR1 antag; hTAAR1 cell line, agonist mode; activation, % at 3 µM; 2,400 compounds, 2% hits; in the data active means activation above about 37%;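 further: CHO cells stably expressing TAAR1 with calcium dye readout; 0% = DMSO vehicle and 100% = full agonist response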
TAAR1 ag confirm: human TAAR1 agonists, retest of hits, confirmation, Fluo-8 calcium fluorescence, CHO RD-HGA16 cells. shares compounds with TAAR1 ag. scaled: DMSO 0%, maximal phenethylamine 100%. activation, % at 3 µM. 2,400 compounds, 82% hits. AID 651783, 2012;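 active means activation above a cutoff set at the run's mean compound activation plus 3 SD, cut at about 39% in these data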
Ga16 ag counter-2: nonselective calcium mobilization agonists, CHO-Ga16 cells, counter-screen for hTAAR1 agonist project, cell-based, fluorescence, CHO-Ga16 parental line; activation, % at 3 µM; AID 651787, 2012; 2,400 compounds, 50% hits; shares compounds with TAAR1 ag; Fluo-8 calcium fluorescence; normalized to maximal ATP response, DMSO zero;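 active means activation above the run cutoff, the mean activation over all tested wells plus 3 SD, cut at about 12% in these data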;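 further: 0% = DMSO wells and 100% = maximal ATP response on the peak over basal ratio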
TAAR1 desens: TAAR1 desensitization by agonist hits, confirmation, counter-screen for TAAR1 agonist project, cell-based, fluorescence, tachyphylaxis. inhibition, % at 3 µM. CHO RD-HGA16 hTAAR1, Fluo-8 calcium, beta-PEA response inhibition. AID 651951, 2012. 2,400 compounds, 46% hits. shares compounds with TAAR1 ag;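 active means inhibition above the run cutoff, the mean inhibition of all test compounds plus 3 SD, cut at about 49% in these data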;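 further: beta-PEA stimulus applied at its EC80; loss of beta-PEA calcium signal after compound pretreatment read as receptor desensitization; 0% = DMSO with beta-PEA at EC80 and 100% = DMSO alone without agonist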
Ga16 antag count: inhibition of ATP-evoked calcium response in CHO-Ga16 cells, counter-screen for TAAR1 agonist project, cell-based, fluorescence | shares compounds with TAAR1 ag | CHO-Ga16 ATP-induced calcium, Fluo-8 fluorescence | inhibition, % at 3 µM | 2,400 compounds, 39% hits | AID 651952, 2012;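 active means inhibition above the plate's mean compound inhibition plus 3 SD, computed per plate, cut at about 22% in these data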;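 further: 0% = EC80 ATP with DMSO and 100% = DMSO wells without ATP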
An asterisk follows results filed as active; nt = not tested or not shown. Compounds with a hit are over-represented: about 2.3% of the library has one in this group of screens.

SMILES	TAAR1 ag	TAAR1 antag	OXTR potentiator	OXTR ag	V1aR counter	nonsel antag count	TAAR1 ant conf	Ga16 ag counter-1	TAAR1 ag counter	others
O=C(CN1CCN(Cc2ccccc2)CC1)Nc1ccc([N+](=O)[O-])cc1C(=O)Nc1ccccc1F	16	58*	-10	-1	0	29*	51*	7	13
COc1ccc(-c2noc(CCC(=O)N3CCN(c4ccccc4C(F)(F)F)CC3)n2)cc1	5	65*	nt	nt	nt	28*	48	11	15
O=C(COc1ccccc1CNC[C@H]1O[C@@H](n2ccc(=O)[nH]c2=O)[C@H](O)[C@@H]1O)N1CCCCC1	1	-12	nt	nt	nt	nt	nt	nt	nt
COc1ccc(C(=O)OCC(=O)Nc2sccc2C(N)=O)cc1OC	12	64*	-9	2	5	30*	46	10	11
COCCNC(=S)N(C)[C@H]1C[C@H]2c3[nH]c4c(-c5ccc6c(c5)OCO6)cccc4c3CCN2C(=O)[C@H]1[C@H](C)O	15	62*	nt	nt	nt	29*	45	4	8
COc1ccc(/C=C/C(=O)N2CCCc3ccccc32)cc1	9	12	-5	-1	4	nt	nt	nt	nt
O=C(Nc1scc(-c2ccccc2)c1C(=O)O)c1ccco1	12	7	-10	-2	-1	nt	nt	nt	nt
Cc1ccc(SCC(=O)NCC2COc3ccccc3O2)cc1 (centres undefined)	-4	-1	-4	-2	-1	nt	nt	nt	nt
Cc1ccc(NC(=S)N2CCCCCC2)cc1	-1	-15	1	0	0	nt	nt	nt	nt
Cc1cc(C)nc(/N=C(\N)Nc2ccc(S(=O)(=O)O)cc2)n1	13	5	nt	nt	nt	nt	nt	nt	nt
COc1ccc(/C=C2\OC(=S)N(C)C2=O)cc1	2	-3	-8	0	1	nt	nt	nt	nt
COC(=O)c1ccc(COc2ccc(-c3nnn(CC(N)=O)n3)cc2)cc1	3	-4	-2	1	0	nt	nt	nt	nt
O=C(CCCC1=NS(=O)(=O)c2ccccc2N1)N1CCN(c2ccccc2)CC1	14	15	-12	-1	0	nt	nt	nt	nt
CCN(c1ccccc1)S(=O)(=O)c1ccc(NC(=S)NC(=O)c2ccc(Br)o2)cc1	8	64*	-4	0	0	33*	40	8	0
COc1ccc(-n2ncc3c2CC(C)(C)CC3NC(=O)C2CCN(C(C)=O)CC2)cc1 (centres undefined)	2	-6	-7	0	0	nt	nt	nt	nt
CC1=C(NCCc2ccccc2)CCC1=O	95*	60*	-8	0	2	nt	nt	nt	nt	TAAR1 ag confirm=103*;Ga16 ag counter-2=4;TAAR1 desens=87*;Ga16 antag count=0
COc1cccc(NC(=O)CN(C)C(=O)c2cc(-c3ccc(F)cc3)nc3ccccc23)c1	6	75*	-12	-1	1	40*	60*	9	5
COC(=O)C1=C(C)N(Cc2ccccc2C(F)(F)F)C(=NCc2ccc3c(c2)OCO3)NC1c1ccccc1 (centres undefined)	13	10	nt	nt	nt	nt	nt	nt	nt
CC[C@H](NC(=O)[C@@H](Cc1ccccc1)NC(=O)[C@H]1O[C@@H](n2ccc(=O)[nH]c2=O)[C@H](O)[C@@H]1O)c1ccccc1	0	3	nt	nt	nt	nt	nt	nt	nt
Cc1cccc(OCC(O)Cn2c(N3CCCCC3)nc3c2c(=O)n(C)c(=O)n3C)c1 (centres undefined)	12	64*	-17	-2	2	30*	42	8	10
Cc1ccc(C)c(S(=O)(=O)N2CCCC2CNC(=O)C(=O)NCCc2ccccc2)c1 (centres undefined)	20	69*	-11	-2	-1	31*	47	11	35
CC(C)NS(=O)(=O)c1ccc(OCC(=O)Nc2ccc3c(c2)OCO3)c(Cl)c1	6	33	-15	4	5	nt	nt	nt	nt
Cc1ccc(SCCC(=O)OCC(=O)NCC2CCCCC2)cc1	3	3	-1	-2	-1	nt	nt	nt	nt
COc1cccc(N)c1	2	5	nt	nt	nt	nt	nt	nt	nt
COc1ccc(-c2ccc3c(n2)CCCN3S(=O)(=O)c2ccccc2)cc1	7	78*	nt	nt	nt	38*	52*	10	8
CC(C)(C)c1cnnn1-c1ccc(NC(=O)c2ccc(Br)o2)cc1	7	58*	3	2	2	12	16	2	-1
Cc1ccc(OCC(=O)Nc2ccc(N3CCN(S(C)(=O)=O)CC3)cc2)cc1C	2	-15	-19	4	2	nt	nt	nt	nt
O=C(N/N=C/c1ccc2ncccc2c1)c1cc(-c2cccs2)nc2ccccc12	3	57*	2	-1	0	27*	44	5	15
CC(=O)N1N=C(c2cccc(O)c2)CC1c1cccs1 (centres undefined)	16	71*	nt	nt	nt	18	44	7	12

Bioassay records as filed in PubChem.
